Calls of active or inactive are those of the source. The rule behind the calls is not given here.
What was measured:
BaF3 [1] = test: Induction of apoptosis in mouse BaF3 cells harbouring JAK2 V617F mutant assessed as late apoptotic cells at 40 nM incubated for 24 hrs by Annexin V / propidium iodide staining based flow cytometry analysis (reference value: 12.2 %); assay type: functional
Procedure, shortened: (§1)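 Ba/F3 JAK2V617F cells exposed to compound at 20, 40, 80, 160 and 320 nM, then analysed for apoptosis by flow cytometry. Significance vs control by Dunnett's t test.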

BaF3 [2] = test: Induction of cell cycle arrest in mouse BaF3 cells harbouring JAK2 […] mutant assessed as accumulation of cells at G0/G1 phase at 2 nM incubated for 24 hrs by propidium iodide staining based flow cytometry analysis (reference value: 56.85 %); assay type: functional
BaF3 [3] = test: Induction of apoptosis in mouse BaF3 cells harbouring JAK2 V617F mutant assessed as viable cells at 40 nM incubated for 24 hrs by Annexin V / propidium iodide staining based flow cytometry analysis (reference value: 72.8 %); assay type: functional; settings: read-out: Activity; procedure, shortened: as §1
BaF3 [4] = test: Induction of cell cycle arrest in mouse BaF3 cells harbouring JAK2 […] mutant assessed as accumulation of cells at S phase at 16 nM incubated for 24 hrs by propidium iodide staining based flow cytometry analysis (reference value: 33.80 %); assay type: functional
BaF3 [5] = test: Induction of apoptosis in mouse BaF3 cells harbouring JAK2 V617F mutant assessed as early apoptotic cells at 160 nM incubated for 24 hrs by Annexin V / propidium iodide staining based flow cytometry analysis (reference value: 14.4 %); assay type: functional; procedure, shortened: as §1
BaF3 [6] = test: Induction of cell cycle arrest in mouse BaF3 cells harbouring JAK2 […] mutant assessed as accumulation of cells at G0/G1 phase at 4 nM incubated for 24 hrs by propidium iodide staining based flow cytometry analysis (reference value: 56.85 %); assay type: functional
[7] = biological target: Tyrosine-protein kinase JAK2 (Homo sapiens, UniProt O60674, V617F); test: Inhibition of JAK2 V617F mutant in human SET2 cells; assay type: cell-based
Sequence of Tyrosine-protein kinase JAK2 (Homo sapiens, UniProt O60674, V617F) (O60674 whole entry V617F): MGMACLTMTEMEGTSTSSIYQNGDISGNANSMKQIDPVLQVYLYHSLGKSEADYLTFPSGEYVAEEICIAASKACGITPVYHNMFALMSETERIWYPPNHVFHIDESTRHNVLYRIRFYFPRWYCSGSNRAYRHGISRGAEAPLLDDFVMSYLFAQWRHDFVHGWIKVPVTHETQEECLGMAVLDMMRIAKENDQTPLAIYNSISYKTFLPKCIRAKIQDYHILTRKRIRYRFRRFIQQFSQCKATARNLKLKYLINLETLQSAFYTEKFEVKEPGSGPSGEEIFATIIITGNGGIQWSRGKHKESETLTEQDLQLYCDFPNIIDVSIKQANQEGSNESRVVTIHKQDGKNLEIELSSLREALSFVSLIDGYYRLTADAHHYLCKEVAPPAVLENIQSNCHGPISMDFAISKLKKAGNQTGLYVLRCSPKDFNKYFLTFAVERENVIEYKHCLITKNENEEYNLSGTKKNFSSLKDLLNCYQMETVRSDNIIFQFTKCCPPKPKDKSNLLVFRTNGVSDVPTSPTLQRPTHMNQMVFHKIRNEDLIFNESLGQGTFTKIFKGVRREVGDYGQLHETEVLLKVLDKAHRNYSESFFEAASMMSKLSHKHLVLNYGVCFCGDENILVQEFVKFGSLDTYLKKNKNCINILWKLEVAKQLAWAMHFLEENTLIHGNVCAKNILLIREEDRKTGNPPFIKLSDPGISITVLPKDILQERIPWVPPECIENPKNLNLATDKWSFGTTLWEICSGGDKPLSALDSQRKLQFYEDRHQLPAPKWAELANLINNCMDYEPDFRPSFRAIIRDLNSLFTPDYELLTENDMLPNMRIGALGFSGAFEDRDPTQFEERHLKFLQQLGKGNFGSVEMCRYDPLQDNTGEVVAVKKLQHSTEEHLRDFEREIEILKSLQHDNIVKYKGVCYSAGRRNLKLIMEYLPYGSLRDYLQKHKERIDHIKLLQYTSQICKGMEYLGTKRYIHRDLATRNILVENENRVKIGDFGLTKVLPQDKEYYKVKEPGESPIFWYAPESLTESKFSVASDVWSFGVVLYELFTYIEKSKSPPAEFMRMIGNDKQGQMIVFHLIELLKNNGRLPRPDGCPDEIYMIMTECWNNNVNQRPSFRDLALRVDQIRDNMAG
Procedure, shortened: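 Cell proliferation assay. IC50 is the concentration that inhibits proliferation by 50%, taken from dose–response curves. Mean ± SEM of at least three independent experiments.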

BaF3 [8] = test: Induction of cell cycle arrest in mouse BaF3 cells harbouring JAK2 […] mutant assessed as accumulation of cells at G0/G1 phase at 16 nM incubated for 24 hrs by propidium iodide staining based flow cytometry analysis (reference value: 56.85 %); assay type: functional
BaF3 [9] = test: Induction of apoptosis in mouse BaF3 cells harbouring JAK2 V617F mutant assessed as early apoptotic cells at 20 nM incubated for 24 hrs by Annexin V / propidium iodide staining based flow cytometry analysis (reference value: 14.4 %); assay type: functional; procedure, shortened: as §1
BaF3 [10] = test: Induction of apoptosis in mouse BaF3 cells harbouring JAK2 V617F mutant assessed as late apoptotic cells at 80 nM incubated for 24 hrs by Annexin V / propidium iodide staining based flow cytometry analysis (reference value: 12.2 %); assay type: functional; procedure, shortened: as §1
BaF3 [11] = test: Induction of apoptosis in mouse BaF3 cells harbouring JAK2 V617F mutant assessed as early apoptotic cells at 40 nM incubated for 24 hrs by Annexin V / propidium iodide staining based flow cytometry analysis (reference value: 14.4 %); assay type: functional; procedure, shortened: as §1
BaF3 [12] = test: Induction of apoptosis in mouse BaF3 cells harbouring JAK2 V617F mutant assessed as early apoptotic cells at 320 nM incubated for 24 hrs by Annexin V / propidium iodide staining based flow cytometry analysis (reference value: 14.4 %); assay type: functional; procedure, shortened: as §1
[13] = biological target: T1, Receptor-type tyrosine-protein kinase FLT3 (Homo sapiens, UniProt P36888); test: Inhibition of FLT3 (unknown origin) in presence of Mg/ATP mixture by [gamma p33]-ATP based radiometric assay
T1 sequence (P36888 whole entry): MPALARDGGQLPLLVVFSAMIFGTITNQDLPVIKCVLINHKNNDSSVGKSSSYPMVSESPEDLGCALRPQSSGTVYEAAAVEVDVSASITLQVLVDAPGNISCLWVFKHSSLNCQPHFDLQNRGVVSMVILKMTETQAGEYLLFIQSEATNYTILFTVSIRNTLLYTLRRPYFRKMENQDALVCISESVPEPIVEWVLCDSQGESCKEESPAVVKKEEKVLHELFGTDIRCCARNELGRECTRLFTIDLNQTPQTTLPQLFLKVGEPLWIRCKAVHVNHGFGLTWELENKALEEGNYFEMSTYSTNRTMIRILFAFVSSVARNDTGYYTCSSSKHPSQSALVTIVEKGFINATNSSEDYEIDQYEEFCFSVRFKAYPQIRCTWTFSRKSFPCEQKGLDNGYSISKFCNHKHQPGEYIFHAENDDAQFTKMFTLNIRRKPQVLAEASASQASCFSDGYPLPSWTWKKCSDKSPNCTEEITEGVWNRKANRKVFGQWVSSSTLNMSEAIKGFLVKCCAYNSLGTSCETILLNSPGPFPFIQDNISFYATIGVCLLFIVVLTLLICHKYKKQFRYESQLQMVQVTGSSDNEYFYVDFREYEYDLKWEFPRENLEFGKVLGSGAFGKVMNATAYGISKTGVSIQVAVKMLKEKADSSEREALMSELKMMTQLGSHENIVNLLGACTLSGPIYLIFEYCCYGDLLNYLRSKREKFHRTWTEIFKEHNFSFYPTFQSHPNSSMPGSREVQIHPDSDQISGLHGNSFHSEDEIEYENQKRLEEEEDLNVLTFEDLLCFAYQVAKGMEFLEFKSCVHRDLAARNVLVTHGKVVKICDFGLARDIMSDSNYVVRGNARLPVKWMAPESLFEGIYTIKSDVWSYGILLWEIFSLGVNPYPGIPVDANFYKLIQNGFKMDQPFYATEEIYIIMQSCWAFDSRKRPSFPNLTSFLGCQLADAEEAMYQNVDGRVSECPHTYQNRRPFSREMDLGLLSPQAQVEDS
Procedure, shortened: (§2)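 IC50 values determined by Eurofins Discovery.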

[14] = biological target: Non-receptor tyrosine-protein kinase TYK2 (Homo sapiens, UniProt P29597); test: Inhibition of TYK2 (unknown origin) in presence of Mg/ATP mixture by [gamma p33]-ATP based radiometric assay
Sequence of Non-receptor tyrosine-protein kinase TYK2 (P29597 whole entry): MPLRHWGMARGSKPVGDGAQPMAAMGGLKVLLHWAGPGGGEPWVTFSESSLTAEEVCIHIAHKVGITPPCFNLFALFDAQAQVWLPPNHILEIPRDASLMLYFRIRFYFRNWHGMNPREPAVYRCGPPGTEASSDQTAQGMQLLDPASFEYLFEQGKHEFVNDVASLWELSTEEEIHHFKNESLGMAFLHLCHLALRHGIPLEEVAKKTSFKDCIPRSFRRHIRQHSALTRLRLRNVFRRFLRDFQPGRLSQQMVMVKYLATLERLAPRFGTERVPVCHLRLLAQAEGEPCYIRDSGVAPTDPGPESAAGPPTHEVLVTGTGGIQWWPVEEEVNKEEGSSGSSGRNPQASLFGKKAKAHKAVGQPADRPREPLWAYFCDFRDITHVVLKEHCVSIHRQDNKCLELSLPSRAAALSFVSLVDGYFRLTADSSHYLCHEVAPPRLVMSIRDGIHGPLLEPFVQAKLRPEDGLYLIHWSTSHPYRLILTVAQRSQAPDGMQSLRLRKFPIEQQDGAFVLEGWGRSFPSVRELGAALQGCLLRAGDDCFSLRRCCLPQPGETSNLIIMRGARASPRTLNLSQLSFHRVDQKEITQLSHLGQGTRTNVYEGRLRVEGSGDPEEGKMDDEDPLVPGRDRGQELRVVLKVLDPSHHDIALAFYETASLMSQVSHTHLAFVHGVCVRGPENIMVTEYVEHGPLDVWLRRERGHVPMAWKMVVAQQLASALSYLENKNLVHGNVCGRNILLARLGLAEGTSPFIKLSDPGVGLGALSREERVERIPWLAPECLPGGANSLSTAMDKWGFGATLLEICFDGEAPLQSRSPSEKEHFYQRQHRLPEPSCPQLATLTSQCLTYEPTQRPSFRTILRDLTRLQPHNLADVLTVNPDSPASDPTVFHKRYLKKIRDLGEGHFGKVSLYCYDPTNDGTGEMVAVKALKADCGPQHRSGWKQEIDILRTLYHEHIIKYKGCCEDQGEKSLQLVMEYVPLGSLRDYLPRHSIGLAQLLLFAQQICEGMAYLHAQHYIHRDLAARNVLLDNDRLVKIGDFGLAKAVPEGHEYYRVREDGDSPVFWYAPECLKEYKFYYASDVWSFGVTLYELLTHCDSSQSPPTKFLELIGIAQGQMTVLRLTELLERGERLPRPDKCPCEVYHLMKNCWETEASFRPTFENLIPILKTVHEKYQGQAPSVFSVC

BaF3 [15] = test: Inhibition of JAK2/STAT signaling pathway in mouse BaF3 cells harbouring JAK2 V617F mutant assessed as reduction in STAT5 phosphorylation by Western blot analysis; assay type: cell-based; settings: dose 10-1000 nM
Procedure, shortened: (§3)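 Ba/F3 JAK2V617F cells treated with compound at increasing concentrations. Phosphorylation levels of JAK2, STAT3, STAT5 and AKT assessed by Western blot.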

[16] = biological target: Tyrosine-protein kinase Lyn (Homo sapiens) (UniProt P07948); test: Inhibition of LYN (unknown origin)
Sequence of Tyrosine-protein kinase Lyn (Homo sapiens) (P07948 2-512 limits assumed): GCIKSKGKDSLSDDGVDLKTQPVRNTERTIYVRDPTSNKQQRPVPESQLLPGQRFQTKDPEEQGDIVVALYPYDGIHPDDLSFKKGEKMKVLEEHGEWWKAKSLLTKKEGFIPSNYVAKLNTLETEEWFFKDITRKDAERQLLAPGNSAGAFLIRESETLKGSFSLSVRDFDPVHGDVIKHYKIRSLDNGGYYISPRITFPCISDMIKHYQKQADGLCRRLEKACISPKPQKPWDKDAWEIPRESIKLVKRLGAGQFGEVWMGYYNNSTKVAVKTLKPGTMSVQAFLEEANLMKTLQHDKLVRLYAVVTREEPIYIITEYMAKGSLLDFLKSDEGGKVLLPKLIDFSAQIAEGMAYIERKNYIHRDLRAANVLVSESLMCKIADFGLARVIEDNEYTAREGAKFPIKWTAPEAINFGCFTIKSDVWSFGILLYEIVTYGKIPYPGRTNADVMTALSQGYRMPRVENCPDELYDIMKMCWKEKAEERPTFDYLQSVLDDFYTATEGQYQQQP
Procedure, shortened: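 Kinase panel profiling (KinaseProfile, run by an outside contractor). The inhibitor was tested at 1 μM in duplicate against DMSO control. The value is % control, the percentage of kinase activity remaining.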

BaF3 [17] = test: Inhibition of JAK2/STAT signaling pathway in mouse BaF3 cells harbouring JAK2 V617F mutant assessed as reduction in JAK2 phosphorylation by Western blot analysis; assay type: cell-based; settings: dose 10-1000 nM; procedure, shortened: as §3
[18] = biological target: Tyrosine-protein kinase JAK2 (Homo sapiens, UniProt O60674); test: Inhibition of JAK2 (unknown origin) in presence of Mg/ATP mixture by [gamma p33]-ATP based radiometric assay; procedure, shortened: as §2
Sequence of Tyrosine-protein kinase JAK2 (Homo sapiens, UniProt O60674) (O60674 whole entry): as the sequence (O60674 whole entry V617F) above, with F617V counted along it

| IC50 [7] [nM] | IC50 [13] [nM] | IC50 [14] [nM] | inhibition [16] | IC50 [18] [nM] | SMILES | Activity (BaF3 [1]) [%] | Activity (BaF3 [2]) [%] | viability at 0.04 µM (BaF3 [3]) [%] | Activity (BaF3 [4]) [%] | Activity (BaF3 [5]) [%] | Activity (BaF3 [6]) [%] | Activity (BaF3 [8]) [%] | Activity (BaF3 [9]) [%] | Activity (BaF3 [10]) [%] | Activity (BaF3 [11]) [%] | Activity (BaF3 [12]) [%] | inhibition (BaF3 [15]) | inhibition (BaF3 [17]) |
| --- | --- | --- | --- | --- | --- | --- | --- | --- | --- | --- | --- | --- | --- | --- | --- | --- | --- | --- |
| 475 | 62 | – | – | – | Cc1cnc(Nc2ccc3c(c2)CCN(C(=O)/C=C/CN(C)C)C3)nc1-c1cnn(C(C)C)c1 | 15.6 | 56.54 | 61.1 | 31.63 | 48.1 | 57.34 | 59.42 | 18.4 | 25.4 | 22.4 | 47 | – | – |
| 44.3 | 467 | 206 | Active | 5 | C=CS(=O)(=O)NCc1ccc(Nc2ncc(C)c(-c3cnn(C(C)C)c3)n2)cc1 | 26.2 | 61.14 | 44.1 | 20.76 | 37.5 | 62.95 | 69.31 | 24.7 | 38.7 | 26.4 | 31 | Dose-Dependent Effect | Dose-Dependent Effect |

— ChEMBL document CHEMBL5325511, “Discovery of N-(4-(Aminomethyl)phenyl)-5-methylpyrimidin-2-amine Derivatives as Potent and Selective JAK2 Inhibitors” (ACS Med Chem Lett, 2023)
